Results published in ChEMBL document CHEMBL1152910, “Synthesis and structure-activity relationships of phenothiazine carboxylic acids having pyrimidine-dione as novel histamine H(1) antagonists” (Bioorg Med Chem Lett, 2009).

Tests used:
Histamine H1 receptor [1] = target: T1, Histamine H1 receptor (Homo sapiens, UniProt P35367); assay: Inhibition of histamine H1 receptor
Mus musculus [2] = assay: Antiinflammatory activity in BALB/c mouse model assessed as inhibition of ovalbumin-induced ear swelling at 10 mg/kg, po administered 60 mins before ovalbumin challenge measured 24 hrs after elicitation by late type reaction assay; format: functional
Method in brief: (§1)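 Female BALB/c mice, 8 weeks old, sensitized by i.p. OVA with alum; two weeks later compound suspended in 0.5% MC given orally 60 min before OVA injection into the ear.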

Mus musculus [3] = assay: Antiinflammatory activity in BALB/c mouse model assessed as inhibition of ovalbumin-induced ear swelling at 10 mg/kg, po administered 60 mins before ovalbumin challenge measured 1 hr after elicitation by immediate type reaction assay; format: functional; method in brief: as §1
Mus musculus [4] = assay: Antiinflammatory activity in po dosed BALB/c mouse model assessed as inhibition of ovalbumin-induced ear swelling administered 60 mins before ovalbumin challenge measured 24 hrs after elicitation by late type reaction assay; format: functional, organism-based; method in brief: as §1
Mus musculus [5] = species on record: Mus musculus; assay: animal or person; format: functional; settings: ddY, route oral
Histamine H1 receptor [6] = target: T1, Histamine H1 receptor; assay: Displacement of [3H]pyrilamine from human recombinant histamine H1 receptor expressed in CHOK1 cells by scintillation counting; format: cell-based, CHO-K1
Mus musculus [7] = assay: Antiinflammatory activity in po dosed BALB/c mouse model assessed as inhibition of ovalbumin-induced ear swelling administered 60 mins before ovalbumin challenge measured 1 hr after elicitation by immediate type reaction assay; format: functional, organism-based; method in brief: as §1
[8] = Apparent permeability from apical to basolateral side of human Caco-2 cells after 120 mins
[9] = Protein binding in rat by equilibrium dialysis; format: ADME, organism-based; settings: read-out: PB (converted)
Method in brief: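 Protein binding (%) determined by equilibrium dialysis.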

[10] = Oral bioavailability in rat; format: ADME, organism-based; settings: in vivo
Mus musculus [11] = assay: Antiinflammatory activity in BALB/c mouse model assessed as inhibition of ovalbumin-induced ear swelling at 30 mg/kg, po administered 60 mins before ovalbumin challenge measured 1 hr after elicitation by immediate type reaction assay; format: functional; method in brief: as §1
Mus musculus [12] = assay: Antiinflammatory activity in BALB/c mouse model assessed as inhibition of ovalbumin-induced ear swelling at 30 mg/kg, po administered 60 mins before ovalbumin challenge measured 24 hrs after elicitation by late type reaction assay; format: functional; method in brief: as §1
Mus musculus [13] = assay: In vivo antihistaminic activity at histamine H1 receptor in ddY mouse assessed as inhibition of histamine-induced skin vascular permeability at 10 mg/kg, po administered 1 hr before histamine challenge measured after 30 mins by Evan's blue staining; format: functional

T1 sequence (P35367 whole entry): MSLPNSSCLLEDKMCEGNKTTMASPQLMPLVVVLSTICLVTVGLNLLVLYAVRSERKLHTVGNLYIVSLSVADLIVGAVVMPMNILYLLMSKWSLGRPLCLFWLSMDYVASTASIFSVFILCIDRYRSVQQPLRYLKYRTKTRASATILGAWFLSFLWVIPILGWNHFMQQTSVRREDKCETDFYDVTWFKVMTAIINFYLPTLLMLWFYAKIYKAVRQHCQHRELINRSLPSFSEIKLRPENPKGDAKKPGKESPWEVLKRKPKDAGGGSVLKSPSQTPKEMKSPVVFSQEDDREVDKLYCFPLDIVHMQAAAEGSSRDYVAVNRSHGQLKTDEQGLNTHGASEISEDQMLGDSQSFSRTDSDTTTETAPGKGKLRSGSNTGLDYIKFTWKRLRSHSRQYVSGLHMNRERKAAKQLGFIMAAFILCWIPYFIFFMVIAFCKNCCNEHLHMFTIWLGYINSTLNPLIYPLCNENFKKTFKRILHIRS

| SMILES | inhibition in vivo at 10 mg/kg (Mus musculus [2]) | inhibition in vivo at 10 mg/kg (Mus musculus [3]) | inhibition in vivo at 3 mg/kg (Mus musculus [5]) | IC50 (Histamine H1 receptor [6]) | Papp A→B at 2 h [8] | fraction unbound [9] | bioavailability [10] | also measured |
| --- | --- | --- | --- | --- | --- | --- | --- | --- |
| Cn1c(NCCCN2CCC(Oc3ccc(Cl)cc3C(=O)O)CC2)cc(=O)n(C)c1=O |  |  |  |  |  |  |  | IC50 (Histamine H1 receptor [1]): > 1000 nM |
| C[C@]12C=CC(=O)C=C1CC[C@@H]1[C@@H]2[C@@H](O)C[C@@]2(C)[C@H]1CC[C@]2(O)C(=O)CO [PREDNISOLONE] | 81% | 22% |  |  |  |  |  |  |
| CC(C)(C(=O)O)c1ccc(C(O)CCCN2CCC(C(O)(c3ccccc3)c3ccccc3)CC2)cc1 (centres undefined) [FEXOFENADINE] | 6% | 61% |  |  |  |  |  |  |
| Cn1c(N2CCN(CCCN3c4ccccc4Sc4ccc(CC(=O)O)cc43)CC2)cc(=O)n(C)c1=O | 64% | 73% | 61% | 40 nM | 12.3 ×10⁻⁶ cm/s | 0.022 | 27% | inhibition (Mus musculus [4]): Dose-dependent effect; inhibition (Mus musculus [7]): Dose-dependent effect |
| CCC(C(=O)O)c1ccc2c(c1)N(CCCN1CCCN(c3cc(=O)n(C)c(=O)n3C)CC1)c1ccccc1S2 (centres undefined) |  |  | 51% | 41 nM | 22.3 ×10⁻⁶ cm/s |  | 14% |  |
| Cn1c(NCCCN2CCC(Oc3ccc(Cl)c(Cl)c3)CC2)cc(=O)n(C)c1=O |  |  |  | 28 nM | 4.2 ×10⁻⁶ cm/s | 0.166 | 25% | inhibition in vivo at 30 mg/kg (Mus musculus [11]): 72%; inhibition in vivo at 30 mg/kg (Mus musculus [12]): 61%; IC50 (Histamine H1 receptor [1]): 58 nM; inhibition in vivo at 10 mg/kg (Mus musculus [13]): 69% |
| Cn1c(NCCCN2CCC(CN3c4ccccc4Sc4ccc(C(=O)O)cc43)CC2)cc(=O)n(C)c1=O |  |  |  | 46 nM | 0.4 ×10⁻⁶ cm/s |  |  |  |
| CN(CCCN1CCC(CN2c3ccccc3Sc3ccc(C(=O)O)cc32)CC1)c1cc(=O)n(C)c(=O)n1C |  |  |  | 53 nM | 0.6 ×10⁻⁶ cm/s |  |  |  |
| Cn1c(N2CCN(CCN3c4ccccc4Sc4ccc(C(=O)O)cc43)CC2)cc(=O)n(C)c1=O |  |  |  | 124 nM | 4.9 ×10⁻⁶ cm/s |  |  |  |
| CN1CCC(=C2c3ccccc3CC(=O)c3sccc32)CC1.O=C(O)/C=C/C(=O)O [KETOTIFEN FUMARATE] | 3% | 119% | 98% |  | 11.1 ×10⁻⁶ cm/s |  |  | inhibition in vivo at 30 mg/kg (Mus musculus [11]): 106%; inhibition in vivo at 30 mg/kg (Mus musculus [12]): -4% |
| Cn1c(N2CCCN(CCCN3c4ccccc4Sc4ccc(/C=C\C(=O)O)cc43)CC2)cc(=O)n(C)c1=O |  |  |  | 323 nM | 7.1 ×10⁻⁶ cm/s |  |  |  |
| Cn1c(N2CCN(CCCN3c4ccccc4Sc4ccc(CCC(=O)O)cc43)CC2)cc(=O)n(C)c1=O |  |  | 51% | 105 nM | 5.1 ×10⁻⁶ cm/s | 0.001 | 51% |  |
| Cn1c(N2CCCN(CCCN3c4ccccc4Sc4ccc(CC(=O)O)cc43)CC2)cc(=O)n(C)c1=O | 12% | 16% | 53% | 23 nM | 5.5 ×10⁻⁶ cm/s | 0.051 | 19% |  |
| Cn1c(C2=CCN(CCCN3c4ccccc4Sc4ccc(CC(=O)O)cc43)CC2)cc(=O)n(C)c1=O | 12% | 86% | 82% | 41 nM | 4.7 ×10⁻⁶ cm/s |  | 30% |  |
| Cn1c(N2CCCN(CCCN3c4ccccc4Sc4c(C(=O)O)cccc43)CC2)cc(=O)n(C)c1=O |  |  |  | > 500 nM | 0.5 ×10⁻⁶ cm/s |  |  |  |
| Cn1c(N2CCN(CCCN3c4ccccc4Sc4ccc(C(=O)O)cc43)CC2)cc(=O)n(C)c1=O | 65% | 47% |  | 37 nM | 9.9 ×10⁻⁶ cm/s | 0.006 | 17% | inhibition in vivo at 10 mg/kg (Mus musculus [13]): 39% |
| Cn1c(N2CCCN(CCCN3c4ccccc4Sc4ccc(CCC(=O)O)cc43)CC2)cc(=O)n(C)c1=O | 49% | 79% | 51% | 69 nM | 7.7 ×10⁻⁶ cm/s | 0.012 | 7% |  |
| Cn1c(N2CCCN(CCCN3c4ccccc4Sc4cccc(C(=O)O)c43)CC2)cc(=O)n(C)c1=O |  |  |  | > 500 nM | 0.5 ×10⁻⁶ cm/s |  |  |  |
| Cn1c(N2CCCN(CCCN3c4ccccc4Sc4ccc(C(C)(C)C(=O)O)cc43)CC2)cc(=O)n(C)c1=O |  |  |  | 123 nM | 9.9 ×10⁻⁶ cm/s | 0.045 |  |  |
| Cn1c(N2CCN(CCCCN3c4ccccc4Sc4ccc(C(=O)O)cc43)CC2)cc(=O)n(C)c1=O |  |  |  | 35 nM | 20.3 ×10⁻⁶ cm/s | 0.001 | 16% | inhibition in vivo at 10 mg/kg (Mus musculus [13]): 43% |
| Cn1c(N2CCCN(CCCN3c4ccccc4Sc4ccc(C(=O)O)cc43)CC2)cc(=O)n(C)c1=O | 53% | 50% | 14% | 23 nM | 4.7 ×10⁻⁶ cm/s | 0.012 | 7% |  |
| CC(C(=O)O)c1ccc2c(c1)N(CCCN1CCCN(c3cc(=O)n(C)c(=O)n3C)CC1)c1ccccc1S2 (centres undefined) |  |  | 79% | 72 nM | 6.9 ×10⁻⁶ cm/s | 0.022 | 10% |  |
| Cn1c(N2CCCN(CCCN3c4ccccc4Sc4ccc(OCC(=O)O)cc43)CC2)cc(=O)n(C)c1=O |  |  |  | 88 nM | 0.5 ×10⁻⁶ cm/s | 0.047 |  |  |
